Measurements gathered from unrelated publications.
Protocols differ between the studies behind these lines. In brackets after ≈: the same amount, converted by molar mass.

For `COC(=O)N[C@H](CC(C)C)C(=O)N1CCC[C@H]1C(=O)Nc1cccc(C#CC#Cc2cccc(NC(=O)[C@@H]3CCCN3C(=O)[C@@H](CC(C)C)NC(=O)OC)c2)c1`, the EC50 was 0.0186 µM (Hepatitis C virus; viral replication, inhibitor, luciferase; GETYPE4A; replicon).
`CC(=O)OC[C@@]1(C)[C@H]2CC[C@@H]3CN(Cc4ccc(C(C)(C)C)cc4)[C@@H](C4=CCOC4=O)C[C@H]3[C@]2(C)CC[C@H]1OC(C)=O` has an inhibition of 94.1% (unidentified human coronavirus; cytopathic effect; MRC5; 25 µM, 72 h).
With `CCOC(=O)c1c(N)csc1-c1cn(-c2ccccc2)nc1-c1ccc(C)cc1` the inhibition zone was 29 mm (Acinetobacter baumannii; microbial growth, well diffusion; 100000 µg/mL).
`Nc1nc(Cl)c2ncn([C@@H]3O[C@H](CO)[C@@H](F)[C@@H]3F)c2n1` has an EC50 of greater than 10 µM (Hepatitis C virus; viral replication, inhibitor; Huh-7; replicon).
`CCOC(=O)c1cc(C#N)c(=O)n(NS(=O)(=O)c2ccc(C)cc2)c1N` gave an IC50 of 90 µg/mL (≈ 239 µM) (Enterovirus B; plaque formation; BGM, B4).
With `N#CC(=Cc1ccc([N+](=O)[O-])cc1)C1=NC(=O)C(=Cc2cn(-c3ccccc3)nc2-c2ccccc2)S1` the inhibition zone was 19 mm (Acinetobacter baumannii; microbial growth, well diffusion; 100000 µg/mL).
`CCOC(=O)N[C@@H](C(=O)N1CCC[C@@H]1C(=O)Nc1ccc(C#CC#Cc2ccc(NC(=O)[C@H]3CCCN3C(=O)[C@H](NC(=O)OCC)C(C)C)cc2)cc1)C(C)C` gave an EC50 of greater than 10 µM (Hepatitis C virus; viral replication, inhibitor, luciferase; Huh-5-2, GETYPE1B; 72 h, replicon).
`CCCCCCC/C=C/C(=O)N1C(=O)/C(=C(\O)c2ccc(OCOCCOC)cc2)C(=O)C1CC(C)C` (stereo not drawn) has an MIC of greater than 200 µg/mL (Proteus mirabilis; microbial growth; ATCC25933).
`Cc1ccc(S(=O)(=O)Nc2nc(N)c(-c3nc4ccccc4s3)c(-c3ccc(Cl)cc3)n2)cc1` has an IC50 of 74 µg/mL (≈ 146 µM) (Enterovirus B; plaque formation; BGM, B4).
`COc1nc(OC)c2ncn([C@@H]3O[C@H](CO)[C@@H](F)[C@@H]3F)c2n1` gave an EC90 of greater than 10 µM (Hepatitis C virus; viral replication, inhibitor; Huh-7; replicon).
For `CC(=O)OC[C@@]1(C)[C@H]2CC[C@@H]3CN(Cc4cccc5ccccc45)[C@@H](C4=CCOC4=O)C[C@H]3[C@]2(C)CC[C@H]1OC(C)=O`, the inhibition was 106% (unidentified human coronavirus; cytopathic effect; MRC5; 25 µM, 72 h).
`CCOC(=O)N[C@@H](C(=O)N1CCC[C@@H]1C(=O)Nc1cccc(C#CC#Cc2cccc(NC(=O)[C@H]3CCCN3C(=O)[C@H](NC(=O)OCC)C(C)C)c2)c1)C(C)C` gave an EC50 of greater than 10 µM (Hepatitis C virus; viral replication, inhibitor, luciferase; Huh-5-2, GETYPE1B; 72 h, replicon).
`CC1(C)OC[C@@]2(C)[C@H]3CC[C@@H]4CN(Cc5ccc(C(C)(C)C)cc5)[C@@H](C5=CCOC5=O)C[C@H]4[C@]3(C)CC[C@H]2O1` has an inhibition of 103% (unidentified human coronavirus; cytopathic effect; MRC5; 25 µM, 72 h).
With `Cc1cn([C@H]2C[C@H](N=[N+]=[N-])[C@@H](CO)O2)c(=O)[nH]c1=O` the EC90 was greater than 10 µM (Hepatitis C virus; viral replication, inhibitor; Huh-7; replicon).
`C/C(=C\c1ccc(C#N)cc1)C(=O)Nc1ccc(C(=O)N[C@@H](CC(N)=O)C(=O)Nc2ccc(C(=O)Nc3ccc(C(=O)Nc4ccc(C(=O)O)cc4)c(O)c3OC(C)C)cc2)cc1` has an MIC of greater than 64 µg/mL (Proteus mirabilis; microbial growth; DSM4479).
With `OC[C@H]1O[C@@H](n2cnc3c(NCc4ccccc4)nc(Cl)nc32)[C@@H](F)[C@@H]1F` the EC50 was 2.9 µM (Hepatitis C virus; viral replication, inhibitor; Huh-7; replicon).
`N#CC(=Cc1cn(-c2ccccc2)nc1-c1ccccc1)C1=NC(=O)CS1` gave an inhibition zone of 26 mm (Acinetobacter baumannii; microbial growth, well diffusion; 100000 µg/mL).
The EC50 of `CCOC(=O)N[C@H](C(=O)N1CCC[C@H]1C(=O)Nc1cccc(C#CC#Cc2cccc(NC(=O)[C@@H]3CCCN3C(=O)[C@@H](NC(=O)OCC)[C@@H](C)CC)c2)c1)[C@H](C)CC` is reported as 0.392 µM (Hepatitis C virus; viral replication, inhibitor, luciferase; Huh-5-2, GETYPE1B; 72 h, replicon).
`CC(C)(O/N=C(\C(=O)N[C@@H]1C(=O)N2C(C(=O)[O-])=C(C[n+]3ccccc3)CS[C@H]12)c1csc(N)n1)C(=O)O` gave an inhibition zone of 6 mm (Acinetobacter baumannii; microbial growth, disc diffusion; 10 µg/disc, clinical isolate).
The EC50 of `Nc1nc(N)c2ncn([C@@H]3O[C@H](CO)[C@@H](F)[C@@H]3F)c2n1` is reported as greater than 10 µM (Hepatitis C virus; viral replication, inhibitor; Huh-7; replicon).
`CCOC(=O)N[C@H](CC(C)C)C(=O)N1CCC[C@H]1C(=O)Nc1cccc(C#CC#Cc2cccc(NC(=O)[C@@H]3CCCN3C(=O)[C@@H](CC(C)C)NC(=O)OCC)c2)c1` gave an EC50 of 4.11e-05 µM (Hepatitis C virus; viral replication, inhibitor, luciferase; Huh-5-2, GETYPE1B; 72 h, replicon).
`Nc1nc2c(ncn2[C@@H]2O[C@H](CO)[C@@H](F)[C@@H]2F)c(=O)[nH]1` has an EC90 of greater than 10 µM (Hepatitis C virus; viral replication, inhibitor; Huh-7; replicon).
For `COC(=O)N[C@H](C(=O)N1CCC[C@H]1C(=O)Nc1cccc(C#CC#Cc2cccc(NC(=O)[C@@H]3CCCN3C(=O)[C@@H](NC(=O)OC)C(C)C)c2)c1)C(C)C`, the EC50 was 9.5 µM (Hepatitis C virus; viral replication, inhibitor, luciferase; GETYPE3A; replicon).
The EC50 of `COC(=O)N[C@H](C(=O)N1CCC[C@H]1c1ncc(-c2ccc(-c3ccc(-c4cnc([C@@H]5CCCN5C(=O)[C@@H](NC(=O)OC)C(C)C)[nH]4)cc3)cc2)[nH]1)C(C)C` is reported as 3.7e-06 µM (Hepatitis C virus; viral replication, inhibitor; HeLa, GETYPE2A; replicon).
`CC(=O)OC[C@@]1(C)[C@H]2CC[C@@H]3CN(Cc4ccc([N+](=O)[O-])cc4)[C@@H](C4=CCOC4=O)C[C@H]3[C@]2(C)CC[C@H]1OC(C)=O` has an inhibition of 44.6% (unidentified human coronavirus; cytopathic effect; MRC5; 25 µM, 72 h).
For `O=C(Nc1ccccc1-c1ccc(F)c(F)c1)c1nccnc1C(F)(F)F`, the EC50 was 0.8 µg/mL (Venturia nashicola; microbial growth).
The MIC of `CCCCCCC/C=C/C(=O)N1C(=O)/C(=C(/C)O)C(=O)C1Cc1ccc(OC(C)(C)C)cc1` (stereo not drawn) is reported as greater than 200 µg/mL (Proteus mirabilis; microbial growth; ATCC25933).
The inhibition of `CCCN1C[C@H]2CC[C@@H]3[C@](C)(COC(C)=O)[C@H](OC(C)=O)CC[C@@]3(C)[C@@H]2C[C@@H]1C1=CCOC1=O` is reported as 45.8% (unidentified human coronavirus; cytopathic effect; MRC5; 25 µM, 72 h).
`CCCCCCC/C=C/C(=O)N1C(=O)/C(=C(\O)CCCC)C(=O)C1CC(C)C` (stereo not drawn) has an MIC of greater than 200 µg/mL (Proteus mirabilis; microbial growth; ATCC25933).
`N#CC(=Cc1ccccc1O)C1=NC(=O)C(=Cc2cn(-c3ccccc3)nc2-c2ccccc2)S1` gave an MBC of 0.25 µg/mL (Acinetobacter baumannii; microbial killing, broth dilution).
The EC90 of `O=C(OC[C@H]1O[C@H](n2cnc3c(Cl)nc(Cl)nc32)[C@@H](F)[C@@H]1F)c1ccccc1` is reported as less than 10 µM (Hepatitis C virus; viral replication, inhibitor; Huh-7; replicon).
The IC50 of `N#Cc1cc(-c2nc3ccccc3s2)c(=O)n(NS(=O)(=O)c2ccccc2)c1N` is reported as 84 µg/mL (≈ 198 µM) (Enterovirus B; plaque formation; BGM, B4).
With `CC(=O)OC[C@@]1(C)[C@H]2CC[C@@H]3CN(C(C)C)[C@@H](C4=CCOC4=O)C[C@H]3[C@]2(C)CC[C@H]1OC(C)=O` the inhibition was 80% (unidentified human coronavirus; cytopathic effect; MRC5; 25 µM, 72 h).
For `CCOC(=O)c1c(N)csc1-c1cn(-c2ccccc2)nc1-c1ccccc1`, the inhibition zone was 20 mm (Acinetobacter baumannii; microbial growth, well diffusion; 100000 µg/mL).
For `CCOC(=O)N[C@@H](CC(C)C)C(=O)N1CCC[C@@H]1C(=O)Nc1ccc(C#CC#Cc2ccc(NC(=O)[C@H]3CCCN3C(=O)[C@H](CC(C)C)NC(=O)OCC)cc2)cc1`, the EC50 was 5.63 µM (Hepatitis C virus; viral replication, inhibitor, luciferase; Huh-5-2, GETYPE1B; 72 h, replicon).
The IC50 of `O=C(CNc1nc(NS(=O)(=O)c2ccccc2)ncc1-c1nc2ccccc2s1)c1ccc(Cl)cc1` is reported as 92 µg/mL (≈ 172 µM) (Enterovirus B; plaque formation; BGM, B4).
The MIC of `CCCCC(=O)N1C(=O)/C(=C(/C)O)C(=O)C1CC(C)C` (stereo not drawn) is reported as greater than 200 µg/mL (Proteus mirabilis; microbial growth; ATCC25933).
For `CC(=O)OC[C@@]1(C)[C@H]2CC[C@@H]3CN(Cc4ccc(Br)cc4)[C@@H](C4=CCOC4=O)C[C@H]3[C@]2(C)CC[C@H]1OC(C)=O`, the inhibition was 107% (unidentified human coronavirus; cytopathic effect; MRC5; 25 µM, 72 h).
The MIC of `C/C(O)=C1\C(=O)C(CC(C)C)N(C(=O)CCCCCc2ccccc2)C1=O` (stereo not drawn) is reported as greater than 200 µg/mL (Proteus mirabilis; microbial growth; ATCC25933).
`CC1(C)OC[C@@]2(C)[C@H]3CC[C@@H]4CN(Cc5ccc(I)cc5)[C@@H](C5=CCOC5=O)C[C@H]4[C@]3(C)CC[C@H]2O1` gave an inhibition of 87.2% (unidentified human coronavirus; cytopathic effect; MRC5; 25 µM, 72 h).
`Nc1nc(NS(=O)(=O)c2ccccc2)nc(-c2ccc(F)cc2)c1-c1nc2ccccc2s1` has an IC50 of 93 µg/mL (≈ 195 µM) (Enterovirus B; plaque formation; BGM, B4).
`O=C(O)c1cn(C2CC2)c2cc(N3CCNCC3)c(F)cc2c1=O` gave an MBC of 0.25 µg/mL (Acinetobacter baumannii; microbial killing, broth dilution).
`C[C@@]1(O)[C@H](O)[C@@H](CO)O[C@H]1n1ccc(N)nc1=O` gave an EC90 of 5.8 µM (Hepatitis C virus; viral replication, inhibitor; Huh-7; replicon).
`CCCCCCC/C=C/C(=O)N1C(=O)/C(=C(/C)O)C(=O)C1Cc1ccc(O)cc1` (stereo not drawn) has an MIC of greater than 200 µg/mL (Proteus mirabilis; microbial growth; ATCC25933).
`CCn1cc(C(=O)O)c(=O)c2cc(F)c(N3CCNCC3)cc21` gave an MBC of 16 µM (Acinetobacter baumannii; microbial killing, broth dilution; BAA747).
